This is a sample that favours compounds with a hit; in the whole collection about 2.1% have one here.
MT stabilize HCS – stabilizes microtubules in HeLa cells | hit rate 0.83% among 200,000 | HeLa tubulin immunostaining HCS, 24 h; share of cells brighter than vehicle mean+2SD | % tubulin-high responders, % at 10 µM;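 active = plate Z-score above 3 for both tubulin-high and condensed-nucleus cell shares, with cell loss under 80%, at 10 µM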;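 also: anti alpha tubulin signal scored within the nucleus-defined area of each cell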
ABCG2 inh – inhibitors of human ABCG2 transporter, ABCB1 counter-screen; Q9UNQ0; IgMXP3 cells, JC-1 efflux, flow cytometry; inhibition, % at 6.6 µM; AID 1325; hit rate 0.1% among 190,000;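 active = inhibition above 80%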;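 also: 0% = DMSO and 100% = nicardipine control wells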
Target sequence (Q9UNQ0 whole entry, looked up): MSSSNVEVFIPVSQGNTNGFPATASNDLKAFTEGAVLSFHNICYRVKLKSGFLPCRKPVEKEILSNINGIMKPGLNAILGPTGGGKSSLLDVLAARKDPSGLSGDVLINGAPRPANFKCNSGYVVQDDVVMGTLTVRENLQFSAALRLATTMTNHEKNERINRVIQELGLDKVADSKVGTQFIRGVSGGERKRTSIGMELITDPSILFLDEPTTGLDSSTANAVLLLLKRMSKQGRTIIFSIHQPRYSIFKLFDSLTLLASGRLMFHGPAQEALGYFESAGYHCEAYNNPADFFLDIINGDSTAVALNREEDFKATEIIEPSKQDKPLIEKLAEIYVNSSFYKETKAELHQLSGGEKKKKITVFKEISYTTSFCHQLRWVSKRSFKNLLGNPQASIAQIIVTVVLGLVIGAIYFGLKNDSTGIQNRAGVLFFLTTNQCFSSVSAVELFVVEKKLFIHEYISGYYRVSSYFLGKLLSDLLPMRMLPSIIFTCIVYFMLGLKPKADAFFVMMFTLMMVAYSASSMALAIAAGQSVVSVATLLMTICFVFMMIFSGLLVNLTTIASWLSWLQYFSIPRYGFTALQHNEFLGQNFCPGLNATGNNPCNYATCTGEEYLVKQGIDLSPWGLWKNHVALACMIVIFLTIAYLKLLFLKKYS
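Read-out basis: Efflux inhibition in percent versus controls | Test system: ABCG2 IgMXP3 and barcoded ABCB1 CCRF-Adr cell mix | Quantity: 3 million cells/mL in well | Schedule: 10 min at 25 °C | Control set: Nicardipine as high control, DMSO as low control | Reagent: JC-1 as fluorescent efflux pump substrate | Signal: Flow cytometry of retained JC-1 fluorescence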
b-catenin transl – alters nuclear translocation of beta-catenin in HeLa cells. immunofluorescence imaging. AID 1665. hit rate 0.3% among 190,000. nuclear translocation activity, % at 5 µM;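 active = nuclear translocation activity above 50% at 5 µM, with a well cell count of 50 or more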;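 also: per-cell ratio of nuclear to cytoplasmic median beta-catenin stain intensity; plate controls were DMSO negative control for no effect and GSK-3 inhibitor IX positive control for full effect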
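Test system: human HeLa cell line; Doses: 5 µM primary, 0.02–20 µM confirmation; Incubation: 24 h compound exposure, 37°C; Detection: beta-catenin immunofluorescence imaging with DAPI; Read-out: beta-catenin nuclear/cytoplasmic ratio, % activation.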
ABCB1 inh – blocks JC-1 efflux by human ABCB1 transporter; hit rate 0.067% among 190,000; P08183; inhibition, % at 6.6 µM; CCRF-Adr cells, flow cytometry; in the data active = inhibition above about 40%;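 also: 0% = vehicle and 100% = reference inhibitor; higher value means more JC-1 retained so stronger ABCB1 efflux block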
Arbovirus inh – blocks arbovirus infection; arbovirus infection cell-based antiviral screen; inhibition, % at 10 µM; hit rate 0.37% among 200,000; in the data active = inhibition above about 30%
Autophagy HCS – alters autophagy in cells | MEF GFP-LC3 puncta imaging; test concentration mostly 10 µM | calls only at 10 µM (by protocol) | hit rate 0.98% among 190,000 | AID 463193;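 active = percentage of spot-positive cells more than 3 SD above its plate mean, without a fluorescence outlier flag or 80% toxicity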;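 also: spot-positive cell cutoff set from DMSO-treated cells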
* = called active by the depositor; i = inactive; . = not tested or not shown; + = active, no number.

SMILES	MT stabilize HCS	ABCG2 inh	b-catenin transl	ABCB1 inh	Arbovirus inh	Autophagy HCS
CCOC(=O)c1cc2oc(C(c3nnnn3C3CCCCC3)N3CCOCC3)cc2[nH]1 (stereo not given)	11	7	37	2	12	+
Cc1cc(CSc2ccccc2)ccc1NC(=O)COc1ccccc1C	9	5	-3	1	-5	i
CCC(C)NC(=O)COC(=O)c1ccccc1OCC(=O)Nc1ccc(Br)cc1 (stereo not given)	5	21	0	1	7	i
COc1cc(/C=N/NC(=O)c2cc(-c3cccs3)nc3ccccc23)ccc1O	.	.	-1	.	.	.
Cc1ccc(-c2nc3ccccc3[nH]2)cc1NC(=O)c1ccc2c(c1)OCO2	3	0	4	0	-6	i
CN(CC(=O)NC1CCCCCC1)S(=O)(=O)c1cnc[nH]1	2	10	2	1	4	i
CC(C)Oc1cccc(C(=O)NC(=S)Nc2ccccc2)c1	3	3	-4	0	36*	i
N=c1c2c(-c3ccccc3)c(-c3ccccc3)n(Cc3ccco3)c2ncn1Cc1ccco1	38	2	3	3	-34	+
Cn1ncc(N=Cc2ccccc2)c1C(=O)Nc1cccc(Cl)c1	34*	0	49	0	-13	i
Cc1cc(C)cc(NC(=O)CCn2ccnc2C)c1	3	2	-1	0	8	i
COc1ccc(/C=C/c2nc3ccccc3n2Cc2ccc(OC)c(OC)c2)cc1	1	17	4	8	-16	i
Clc1cccc(/C=N/Nc2ncnc3ccccc23)c1	2	9	-3	0	-20	i
Cc1cccc(NC2SC(=O)N(c3ccccc3)C2=O)c1 (stereo not given)	3	3	1	1	10	i
OCCNc1nc(-c2ccccc2)c2cc(Cl)ccc2n1	4	3	1	1	-19	+
Cc1cc(C)c2c(c1)-c1c(ssc1=S)C(C)(C)N2C(=O)CSc1nncn1C	18*	3	-1	2	-2	i
N=c1c(-c2nc3ccccc3[nH]2)cc(C(=O)c2cccs2)nn1-c1ccccc1	3	3	-2	1	-26	+
CSc1nc2ccccc2s1	2	1	-5	0	3	i
Cc1nc(Nc2ccccc2)sc1-c1ccccc1	3	29	-1	3	33*	i
CC(C)(C)n1nc2c(c1NC(=O)c1ccccc1F)CS(=O)C2 (stereo not given)	4	-1	-6	0	6	+
COc1ccc(COc2cc(-c3cccc(OC)c3)nc3ccc(NC(=O)c4ccc(C)cc4)cc23)cc1	21	-4	.	-1	-23	i
Cc1ccc(C(=O)Cn2c(N3CCOCC3)nc3c2c(=O)n(C)c(=O)n3C)cc1	3	6	0	1	-6	i
COc1ccccc1NS(=O)(=O)c1cccc(NC(=O)c2nc3nc(C)cc(C)n3n2)c1	2	3	.	0	10	i
COc1ccc(-c2cc(C(=O)Nc3ccccc3)on2)cc1	4	-1	-4	0	5	i
O=C(CSc1nc2ncc(Br)cc2[nH]1)c1ccc([N+](=O)[O-])cc1	2	-10	-1	0	-6	i
COc1cccc(/C=C/C(=O)c2ccc(NC3=NCCCS3)cc2)c1	16*	1	10	0	-33	i
O=C(Nc1nccs1)c1cc2sccc2n1Cc1ccc(Cl)cc1	6	-1	-6	-2	-17	+
C#CCOC(=O)Nc1cccn(Cc2c(Cl)cccc2Cl)c1=O	51*	6	6	1	-16	i
COc1ccc(-c2n[nH]c(C)c2-c2cnn(-c3ccccc3)c2)c(O)c1	4	-2	-2	-1	38*	i
O=C(/C=C/Nc1ccc([N+](=O)[O-])cc1)c1ccc(Br)cc1	2	3	-2	0	-16	+
